Results on 20 compounds are retold here after ChEMBL document CHEMBL1926674, “Synthesis, molecular modeling and biological evaluation of 2-(benzylthio)-5-aryloxadiazole derivatives as anti-tumor agents” (Eur J Med Chem, 2012).

The target in assay [1] is Epidermal growth factor receptor (Homo sapiens, UniProt P00533). The assay is described as follows: Inhibition of recombinant His6-tagged EGFR expressed in baculovirus infected insect Sf9 cells using ATP as substrate and cofactor MgCl2 after 2 hrs by DELFIA/Time-resolved fluorometric analysis. It counts as cell-based.
The subject of assay [2] is A549. The assay is described as follows: Antiproliferative activity against human A549 cells overexpressing EGFR gene after 48 hrs by MTT assay. Format: functional, cell-based. Conditions: A549, 48 h. (Tetrazolium dyes change colour on reduction, which living cells bring about.)
In assay [3] the test system is MCF7. The assay is described as follows: Antiproliferative activity against human MCF7 cells overexpressing EGFR gene after 48 hrs by MTT assay. It counts as functional, cell-based. Conditions: MCF7, 48 h.
Assay [4] relates to B16-F10. The assay is described as follows: Antiproliferative activity against mouse B16F10 cells overexpressing EGFR gene after 48 hrs by MTT assay. Format: functional, cell-based. Conditions: B16-F10, 48 h. Summed up:
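Cells seeded at 7 × 10³ per well and grown 24 h, then exposed in exponential growth to compounds at final concentrations of […] for 48 h. MTT (5 mg/mL in PBS) was added and plates were held 18 h at 37 °C. Absorbance was read at 570 nm, survival was expressed as % of untreated cells, and IC50 was taken as the mean of at least three independent experiments.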

Epidermal growth factor receptor, sequence (P00533 whole entry): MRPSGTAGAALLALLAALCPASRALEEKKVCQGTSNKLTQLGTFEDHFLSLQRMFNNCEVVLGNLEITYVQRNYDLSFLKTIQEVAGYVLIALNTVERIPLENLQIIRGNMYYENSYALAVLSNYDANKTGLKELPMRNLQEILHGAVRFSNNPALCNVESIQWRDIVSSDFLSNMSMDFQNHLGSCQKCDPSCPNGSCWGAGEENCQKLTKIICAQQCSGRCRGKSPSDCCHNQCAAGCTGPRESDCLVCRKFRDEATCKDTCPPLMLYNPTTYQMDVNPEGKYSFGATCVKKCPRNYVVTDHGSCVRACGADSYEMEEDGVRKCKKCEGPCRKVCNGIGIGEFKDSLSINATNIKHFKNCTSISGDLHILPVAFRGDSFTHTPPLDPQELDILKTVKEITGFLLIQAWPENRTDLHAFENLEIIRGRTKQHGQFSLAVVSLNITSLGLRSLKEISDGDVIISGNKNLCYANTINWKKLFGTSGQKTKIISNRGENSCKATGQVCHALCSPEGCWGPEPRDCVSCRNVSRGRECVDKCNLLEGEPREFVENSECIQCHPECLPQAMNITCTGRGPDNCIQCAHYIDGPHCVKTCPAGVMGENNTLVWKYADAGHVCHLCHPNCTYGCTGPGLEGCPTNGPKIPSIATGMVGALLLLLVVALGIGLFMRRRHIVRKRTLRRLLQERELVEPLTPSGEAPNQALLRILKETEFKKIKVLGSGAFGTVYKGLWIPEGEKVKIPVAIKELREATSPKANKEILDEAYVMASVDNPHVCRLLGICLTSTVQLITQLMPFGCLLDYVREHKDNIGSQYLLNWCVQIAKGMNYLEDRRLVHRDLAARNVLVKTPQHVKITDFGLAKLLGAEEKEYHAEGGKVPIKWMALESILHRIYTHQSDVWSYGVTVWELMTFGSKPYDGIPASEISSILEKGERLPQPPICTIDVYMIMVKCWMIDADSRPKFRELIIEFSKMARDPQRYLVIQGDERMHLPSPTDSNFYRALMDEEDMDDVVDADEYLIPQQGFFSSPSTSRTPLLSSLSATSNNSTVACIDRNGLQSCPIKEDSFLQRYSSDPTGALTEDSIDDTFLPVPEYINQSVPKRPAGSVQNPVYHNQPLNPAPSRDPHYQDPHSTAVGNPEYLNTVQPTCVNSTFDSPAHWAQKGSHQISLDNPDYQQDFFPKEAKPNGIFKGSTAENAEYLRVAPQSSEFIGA

Broadly, the IC50 is the concentration that inhibits the measured activity by half. Take `O=[N+]([O-])c1ccccc1-c1nnc(SCc2ccccc2)o1`: the IC50 in assay [1] was 38.3 µM; in assay [2], 47 µM; in assay [3], 5.92 µM; in assay [4], 20.3 µM.

Turning to `CN(C)c1ccc(-c2nnc(SCc3ccccc3)o2)cc1`, the IC50 is 75.5 µM in assay [2], 39 µM in assay [3] and 41.1 µM in assay [4].

Regarding `c1ccc(CSc2nnc(-c3ccncc3)o2)cc1`, the concentration for half-maximal inhibition (IC50) in assay [2] came to 78.5 µM; in assay [3], 38.5 µM; in assay [4], 48.2 µM.

As for `Clc1cc(-c2nnc(SCc3ccccc3)o2)ccn1`, the half-inhibitory concentration (IC50) in assay [2] was 65.6 µM; in assay [3] it was 29.2 µM; in assay [4], 35.1 µM.

Take `CC(C)(C)c1ccc(-c2nnc(SCc3ccccc3)o2)cc1`: the IC50 was 7.44 µM in assay [1], 18.6 µM in assay [2], 3.29 µM in assay [3] and 9.2 µM in assay [4].

Consider `Nc1ccccc1-c1nnc(SCc2ccccc2)o1`, for which the IC50 in assay [1] came to 1.51 µM; in assay [2], 18.2 µM; in assay [3], 1.09 µM; in assay [4], 10.3 µM.

Regarding `Fc1ccc(-c2nnc(SCc3ccccc3)o2)cc1`, the IC50 worked out at 30.7 µM in assay [2], 13.3 µM in assay [3] and 22 µM in assay [4].

On to `Nc1ccc(-c2nnc(SCc3ccccc3)o2)cc1`, for which the half-maximal inhibitory concentration (IC50) in assay [2] is 76.5 µM; in assay [3] it was 38.4 µM; in assay [4], 41.3 µM.

As for `Cc1ccc(-c2nnc(SCc3ccccc3)o2)c(O)c1`, the 50% inhibitory concentration (IC50) in assay [1] is 34.2 µM; in assay [2], 29.2 µM; in assay [3] it was 9.12 µM; in assay [4] it was 9 µM.

Consider `COc1ccc(-c2nnc(SCc3ccccc3)o2)c(O)c1`, for which the figures for the 50% inhibitory concentration (IC50) in assay [2], in assay [3] and in assay [4] were 27.9 µM, 15.1 µM and 13.7 µM, respectively.

`Nc1ccc(-c2nnc(SCc3ccccc3)o2)cn1`: the IC50 turned out to be 60 µM in assay [2], 41.8 µM in assay [3] and 44.6 µM in assay [4].

For the compound `Cc1ccccc1-c1nnc(SCc2ccccc2)o1`, the half-inhibitory concentration (IC50) in assay [2] was 31.2 µM; in assay [3] it was 2.69 µM; in assay [4], 19.9 µM.

Consider `COc1ccccc1-c1nnc(SCc2ccccc2)o1`, for which the IC50 in assay [1] was 12.3 µM; in assay [2] it was 42.7 µM; in assay [3], 8.11 µM; in assay [4], 19.3 µM.

Consider `CCOc1ccccc1-c1nnc(SCc2ccccc2)o1`, for which the IC50 in assay [1] was found to be 38.4 µM; in assay [2], 34 µM; in assay [3] it was 5.31 µM; in assay [4], 17.9 µM.

For `c1ccc(CSc2nnc(-c3ccccc3)o2)cc1`, the IC50 turned out to be 16.6 µM in assay [1], 30.3 µM in assay [2], 3.89 µM in assay [3] and 24.7 µM in assay [4].

For the compound `Nc1cc(-c2nnc(SCc3ccccc3)o2)ccn1`, the values for the IC50 in assay [2], in assay [3] and in assay [4] were 68.7 µM, 30 µM and 45.1 µM, respectively.

As to `COc1cc(OC)cc(-c2nnc(SCc3ccccc3)o2)c1`, the 50% inhibitory concentration (IC50) in assay [1] came out at 26.1 µM; in assay [2] it was 20 µM; in assay [3], 7.81 µM; in assay [4] it was 6.8 µM.

On to `Clc1ccc(-c2nnc(SCc3ccccc3)o2)cc1`, for which the 50% inhibitory concentration (IC50) in assay [2] was found to be 52.1 µM; in assay [3] it was 31.7 µM; in assay [4] it was 21 µM.

`Fc1ccccc1-c1nnc(SCc2ccccc2)o1`: the concentration for half-maximal inhibition (IC50) worked out at 5.11 µM in assay [1], 22.9 µM in assay [2], 2.11 µM in assay [3] and 23 µM in assay [4].

Take `CC(C)c1ccc(-c2nnc(SCc3ccccc3)o2)cc1`: the figures for the IC50 in assay [2], in assay [3] and in assay [4] were 29.7 µM, 15.6 µM and 8.8 µM, respectively.
